Results: ChEMBL document CHEMBL4020747, “Drug-like property-driven optimization of 4-substituted 1,5-diarylanilines as potent HIV-1 non-nucleoside reverse transcriptase inhibitors against rilpivirine-resistant mutant virus” (Bioorg Med Chem Lett, 2017)
Values after ≈ are worked out from the molar mass of the structure shown.

Columns and labels:
[1] = test system: Liver; assay: (§1) Half life in human liver microsomes at 1 uM pretreated up to 45 mins followed by NADPH addition by LC/MS/MS analysis; assay type: ADME, microsome; settings: microsomes, 1 µM
Procedure, shortened: (§2)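 Remaining parent was quantified by LC/MS/MS at several time points to give t1/2 (min). Data from at least two experiments in parallel.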

[2] = Aqueous solubility of the compound in phosphate buffer at pH 7.4 after 4 hrs by HPLC-UV analysis; assay type: physicochemical
Procedure, shortened: (§3)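 Aqueous solubility measured by HPLC at pH 2.0 and at pH 7.4.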

[3] = test system: Human immunodeficiency virus 1; assay: Fold resistance, ratio of EC50 for rilpivirine-resistant HIV1 NL4-3 reverse transcriptase E138K mutant to EC50 for wild type HIV1 NL4-3 reverse transcriptase
Procedure, shortened: (§4)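 Fold change calculated as EC50 against the resistant NL4-3 variant (E138K or E138K+M184I) divided by EC50 against wild-type NL4-3, both measured in parallel in TZM-bl cells by luciferase reporter expression.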

[4] = Aqueous solubility of the compound in 0.01 M HCl at pH 2 after 4 hrs by HPLC-UV analysis; assay type: physicochemical; procedure, shortened: as §3
[5] = Inhibition of wild type HIV1 NL4-3 reverse transcriptase infected in human TZM-b1 cells after 2 days by bright Glo-luciferase reporter gene assay; assay type: cell-based; settings: Human immunodeficiency virus 1, NL4-3, TZM-b1, 48 h
Procedure, shortened: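 Anti-HIV activity against HIV-1 NL4-3 replication in TZM-bl cells, read out by luciferase gene expression. EC50 values from at least three experiments (n = 3). Top test concentration 100 ng/mL for the newly made series.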

[6] = test system: Liver; assay: (§5) Half life in human liver S9 fractions at 1 uM measured pretreated up to 45 mins followed by NADPH addition by LC/MS/MS analysis; assay type: ADME, tissue-based; settings: s9, 1 µM; procedure, shortened: as §2
[7] = test system: Human immunodeficiency virus; assay: Fold resistance, ratio of EC50 for rilpivirine-resistant HIV1 NL4-3 reverse transcriptase E138K/M184I double mutant to EC50 for wild type HIV1 NL4-3 reverse transcriptase; procedure, shortened: as §4
[8] = Inhibition of rilpivirine-resistant HIV1 NL4-3 reverse transcriptase E138K/M184I double mutant infected in human TZM-b1 cells after 2 days by bright Glo-luciferase reporter gene assay; assay type: cell-based; settings: Human immunodeficiency virus 1, NL4-3, TZM-b1, 48 h
Procedure, shortened: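 TZM-bl cells infected with NL4-3 variant carrying E138K or E138K+M184I RT mutations; EC50 from luciferase reporter gene expression. Test compounds up to 100 ng/mL highest concentration; at least three experiments (n = 3). Run in parallel with wild-type NL4-3 and reference drug.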

[9] = Octanol-water partition coefficient, log P of the compound at pH 7.4 after 24 hrs by HPLC method; assay type: physicochemical; settings: pH 7.4, 24 h
[10] = test system: Plasma; assay: (§6) Half life in human plasma at 10 ug/ml by LC/MS/MS analysis; assay type: ADME, cell-free
[11] = test system: TZM; assay: (§7) Cytotoxicity against human TZM-bl cells infected with HIV1 NL4-3; assay type: cell-based; settings: tzm
[12] = Inhibition of wild-type HIV-1 3B reverse transcriptase infected in human MT4 cells assessed as reduction in virus-induced cytopathic effect after 5 days by MTT assay; assay type: cell-based; settings: Human immunodeficiency virus 1, 3B, MT4, 120 h
[13] = as §1; assay type: ADME, microsome; settings: liver microsomes; procedure, shortened: as §2
[14] = as §5; assay type: ADME, tissue-based; settings: liver S9 fraction; procedure, shortened: as §2
[15] = as §6; assay type: ADME, cell-free
[16] = as §7; assay type: cell-based; settings: TZM-bl cells infected with HIV1 NL4-3

SMILES | t1/2 [1] | solubility at 4 h [2] | Ratio EC50 [3] | solubility at 4 h [4] | EC50 [5] | t1/2 [6] | Ratio EC50 [7] | EC50 [8] | logP [9] | t1/2 [10] | CC50 [11] | EC50 [12] | half-life at 1 µM [13] | half-life at 1 µM [14] | half-life at 10 ug/ml [15] | CC50 [16]
Cc1cc(/C=C/C#N)cc(C)c1Oc1cc(Nc2ccc(C#N)cc2)c(N)cc1C(=O)OCCC#N | 0.283 h | 0.36 µg/mL (≈ 0.754 µM) | 2.4 | 0.94 µg/mL (≈ 1.97 µM) | 1.11 nM | 0.2 h | 4.1 | 4.61 nM | > 5 | 32 h | > 210 nM |  |  |  |  | 
Cc1cc(/C=C/C#N)cc(C)c1Oc1cc(Nc2ccc(C#N)cc2)c(N)cc1C(N)=O | 1.5 h |  |  |  |  | 1.8 h |  |  | 3.53 | 65 h |  |  |  |  |  | 
Cc1cc(/C=C/C#N)cc(C)c1Oc1cc(Nc2ccc(C#N)cc2)c(N)cc1C(=O)NCCCO |  | 1.01 µg/mL (≈ 2.1 µM) | 0.9 | 19.9 µg/mL (≈ 41.3 µM) | 24.9 nM |  |  |  | 3.22 |  | > 208 nM |  |  |  |  | 
Cc1cc(/C=C/C#N)cc(C)c1Oc1cc(Nc2ccc(C#N)cc2)c(N)cc1C(=O)NCCCl | 1.02 h | 1.59 µg/mL (≈ 3.27 µM) | 2.6 | 9.53 µg/mL (≈ 19.6 µM) | 3.29 nM | 1.23 h | 5.2 | 17.3 nM | > 5 | 8 h | > 206 nM |  |  |  |  | 
Cc1cc(C#N)cc(C)c1Oc1nc(Nc2ccc(C#N)cc2)nc(N)c1Br [ETRAVIRINE] |  |  |  |  |  |  |  |  |  |  |  | > 1.5 nM |  |  |  | 
Cc1cc(/C=C/C#N)cc(C)c1Oc1cc(Nc2ccc(C#N)cc2)c(N)cc1C(=O)NN | 0.6 h | 2.4 µg/mL (≈ 5.47 µM) |  | 89.6 µg/mL (≈ 204 µM) | 11.6 nM | 0.65 h |  |  | 2.31 | 8 h | > 228 nM |  |  |  |  | 
COCCOC(=O)c1cc(N)c(Nc2ccc(C#N)cc2)cc1Oc1c(C)cc(/C=C/C#N)cc1C | 0.317 h | 0.77 µg/mL (≈ 1.6 µM) | 2.9 | 1.64 µg/mL (≈ 3.4 µM) | 1.52 nM | 0.158 h | 6.3 | 9.54 nM | > 5 | 62 h | > 207 nM |  |  |  |  | 
Cc1cc(/C=C/C#N)cc(C)c1Nc1ccnc(Nc2ccc(C#N)cc2)n1 [RILPIVIRINE] | 1.8 h |  |  |  | 0.44 nM | 1.7 h |  | 2.38 nM | > 5 | 92 h | > 273 nM |  |  |  |  | 
Cc1cc(/C=C/C#N)cc(C)c1Oc1cc(Nc2ccc(C#N)cc2)c(N)cc1C(=O)N1CC1 | 2.63 h | 1.2 µg/mL (≈ 2.67 µM) | 2.6 | 94.2 µg/mL (≈ 210 µM) | 3.33 nM | 1.83 h | 5 | 16.7 nM | 2.21 | 12 h | > 223 nM |  |  |  |  | 
Cc1cc(/C=C/C#N)cc(C)c1Oc1cc(Nc2ccc(C#N)cc2)c(N)cc1C(=O)N1CC(F)(F)C1 |  | 6.59 µg/mL (≈ 13.2 µM) |  | 57.6 µg/mL (≈ 115 µM) | 13.4 nM |  |  |  | 3.58 |  |  |  | 0.233 h | 0.233 h | 57 h | > 200 nM
